In brackets after ≈: the same amount, converted by molar mass. Activity calls are given as the source filed them. The rule behind the calls is not given here.
Experiments:
[1] = target: 3',5'-cyclic-AMP phosphodiesterase 4B (Homo sapiens, UniProt Q07343); assay: Inhibition of human PDE4B2
SF-268 = assay: Cytotoxicity against human SF268 cells; format: functional, cell-based
How it was run: (§1)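 Panel of three human tumour lines: MCF-7 breast carcinoma, NCI-H460 large cell lung carcinoma and SF-268 astrocytoma. The cytotoxicity protocol follows the group's earlier reports.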

NCI-H460 = assay: Cytotoxicity against human H460 cells; format: functional, cell-based; how it was run: as §1
MCF7 = assay: Cytotoxicity against human MCF7 cells; format: functional, cell-based; how it was run: as §1
Candida albicans = assay: Antifungal activity against Candida albicans by agar plate diffusion assay; format: functional, organism-based
Staphylococcus aureus = assay: Antibacterial activity against Staphylococcus aureus by agar plate diffusion assay; format: functional
[2] = Inhibition of cGMP-PDE (unknown origin); set-up: species or system Homo sapiens
[3] = Inhibition of cAMP-PDE (unknown origin); set-up: species or system Homo sapiens

Sequence of 3',5'-cyclic-AMP phosphodiesterase 4B (Q07343 whole entry): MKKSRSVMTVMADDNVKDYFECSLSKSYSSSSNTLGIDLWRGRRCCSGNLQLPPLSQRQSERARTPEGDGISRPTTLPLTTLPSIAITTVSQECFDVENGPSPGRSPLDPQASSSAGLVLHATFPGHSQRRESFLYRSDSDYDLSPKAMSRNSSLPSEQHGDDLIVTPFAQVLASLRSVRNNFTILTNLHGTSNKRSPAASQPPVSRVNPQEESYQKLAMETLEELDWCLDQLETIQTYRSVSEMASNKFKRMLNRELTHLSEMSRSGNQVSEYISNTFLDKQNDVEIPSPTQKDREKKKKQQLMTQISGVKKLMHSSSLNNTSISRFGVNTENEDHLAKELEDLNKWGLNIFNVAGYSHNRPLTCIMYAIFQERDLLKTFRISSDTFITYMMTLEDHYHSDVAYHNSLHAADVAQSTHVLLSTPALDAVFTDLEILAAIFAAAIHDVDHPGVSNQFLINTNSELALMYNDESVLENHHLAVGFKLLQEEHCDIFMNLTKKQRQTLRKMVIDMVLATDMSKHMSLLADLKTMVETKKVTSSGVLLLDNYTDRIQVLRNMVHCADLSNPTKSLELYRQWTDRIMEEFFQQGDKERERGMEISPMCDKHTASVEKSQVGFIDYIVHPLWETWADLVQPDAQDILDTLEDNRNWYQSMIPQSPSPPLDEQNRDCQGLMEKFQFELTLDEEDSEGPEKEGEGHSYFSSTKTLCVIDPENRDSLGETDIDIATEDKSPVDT

In the case of `COc1c(O)c(-c2ccccc2)cc(O)c1-c1ccccc1`, the IC50 [1] is reported as 31 µM, the Activity (SF-268) is reported as “Active” and the Activity (NCI-H460) is reported as “Active”. The Activity (MCF7) was “Active”, the Activity (Candida albicans) was “inactive” and the MIC (Staphylococcus aureus) was 25 µg/mL (≈ 85.5 µM).

In the case of `COC1=C(c2ccccc2)C(=O)C(OC)=C(c2ccccc2)C1=O` [BETULINAN A], the IC50 [1] is reported as 44 µM, the Activity (SF-268) is reported as “inactive” and the Activity (NCI-H460) is reported as “inactive”. The Activity (MCF7) was “inactive”.

With `COC1=C(c2ccccc2)C(=O)C=C(c2ccccc2)C1=O` [BETULINAN C] the IC50 [1] was 17 µM, the Activity (SF-268) was “Active” and the Activity (NCI-H460) was “Active”. For the same molecule, the Activity (MCF7) was “Active”, the Activity (Candida albicans) was “inactive” and the MIC (Staphylococcus aureus) was 25 µg/mL (≈ 86.1 µM).

`COc1cc(-c2ccccc2)c(O)c(O)c1-c1ccccc1` [TERFEROL] showed an IC50 [2] of 0.96 µM and an IC50 [3] of 0.82 µM.
